STAT1 activator = increases IFN-gamma driven STAT1 reporter signal. NIH 3T3 STAT1-luciferase reporter, luminescence; 100% = IFN-gamma alone, no compound. activation (% of control), % at 5.5 µM. hit rate 2.6% among 200,000. AID 932;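 active = activation above the screen-wide mean activation plus 3 SD, cut at about 130% in these data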
Wee1 stabilizer = blocks degradation of human Wee1 kinase; P30291; HeLa Luc-Wee1K328M stability, luciferase luminescence; 100% = proteasome inhibitor MG132 effect; reporter increase, % at 5 µM; hit rate 1.2% among 220,000;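 active = activation above the mean of all tested compounds plus 3 SD, set per screening run, cut at about 8.8% in these data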;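 also: cells exposed to compound for 20 h before luminescence read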
p97 ATPase inh = blocks human p97 ATPase activity | P55072 | recombinant p97 ATPase, Kinase-Glo ATP luminescence, 3 h | inhibition, % at 8 µM | hit rate 0.42% among 220,000 | AID 1481; in the data active = inhibition above about 15%
APP 5'UTR act = activates APP 5'UTR luciferase reporter | SH-SY5Y APP 5'UTR luciferase reporter, luminescence; zero percent = DMSO vehicle wells | hit rate 1% among 190,000 | activation, % at 2 µM;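 active = activation above a set limit, based on mean plus 3 SD of controls, cut at about 140% in these data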
MDM2 E3 inh = Mdm2 E3 ligase (human) inhibition; hit rate 0.11% among 210,000; Q00987; cell-based MDM2 ubiquitination luciferase reporter, 2 h; 0 = plate control, 100 = twice control, blank-subtracted; signal enhancement, % at 5 µM; AID 1230;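 active = signal enhancement of 30% or more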;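 also: luminescence tracks abundance of the self-degrading MDM2-luciferase fusion protein; higher signal means inhibition of MDM2 E3 ligase activity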
Target sequence (Q00987 whole entry, looked up, the tested form may be a part): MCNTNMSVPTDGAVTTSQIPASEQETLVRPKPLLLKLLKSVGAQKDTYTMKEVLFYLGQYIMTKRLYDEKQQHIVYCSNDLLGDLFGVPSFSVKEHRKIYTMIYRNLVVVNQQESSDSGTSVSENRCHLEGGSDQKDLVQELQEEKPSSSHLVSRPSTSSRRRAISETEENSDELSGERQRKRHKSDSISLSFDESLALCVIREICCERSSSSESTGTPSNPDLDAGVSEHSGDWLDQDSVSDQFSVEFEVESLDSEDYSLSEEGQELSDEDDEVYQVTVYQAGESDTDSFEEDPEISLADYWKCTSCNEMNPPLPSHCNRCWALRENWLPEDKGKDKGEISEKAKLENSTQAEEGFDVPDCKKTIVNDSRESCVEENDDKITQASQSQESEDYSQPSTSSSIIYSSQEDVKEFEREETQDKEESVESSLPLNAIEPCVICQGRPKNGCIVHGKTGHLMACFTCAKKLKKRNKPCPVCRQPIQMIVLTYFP
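Buffer or medium: Cells held in DMEM | Assay system: Stable mammalian line carrying autodegrading MDM2–luciferase fusion reporter | Quantity: 2000 cells/well | Times: 4 h settle plus 2 h compound, 37 °C | Doses: One concentration, 5 µM, with 0.2% DMSO | Technique: Luminescence with SteadyLite reagent, 15 min at room temperature | Benchmarks: Plate controls and plate blanks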
NF-kB expr up = raises NF-kB expression in human neuronal cells | NF-kB reporter expression; hits give high values | fold change at 12.5 µM | hit rate 1.6% among 190,000 | AID 1239; in the data active = fold change above about 3.3
Hits are given with their value; – = inactive; · = no result shown. In the library only some 4.6% were active in any assay of this set; here they are far more common.

SMILES | STAT1 activator | Wee1 stabilizer | p97 ATPase inh | APP 5'UTR act | MDM2 E3 inh | NF-kB expr up
COc1ccc(OC)c(-c2c3cc(O)c(=O)cc-3oc3cc(O)c(O)cc23)c1 | – | – | 22 | – | – | –
CC(Sc1nc(C(C)(C)C)cc(-c2ccccc2)c1C#N)C(=O)Nc1ccccc1 (stereo not drawn) | – | – | – | – | – | –
Cc1ccc(-c2nnc(-c3ccc(Br)cc3)o2)o1 | – | – | – | – | – | 3.8
COc1ccccc1Oc1ccc(N/C=C/C(=O)c2ccco2)cc1 | 143 | – | – | – | – | 5.2
COc1ccc(-c2cc(=O)c3c(O)c(OC)c(O)cc3o2)cc1 | – | – | – | 152 | – | 9
O=C(NC1=NCCS1)c1cc2ccccc2o1 | – | – | – | – | – | 4.77
Cc1ccc(-c2nnn(CC(=O)N3CCCCC3)n2)o1 | – | – | – | – | – | –
Cc1ccccc1Nc1nn2c(=O)c3ccccc3nc2s1 | 138 | – | – | – | – | –
Cn1nc(C(C)(C)C)cc1C(=O)Sc1cccc(Br)c1 | · | – | – | · | – | ·
Cc1ccc2c(N)c(C#N)sc2n1 | – | – | – | – | – | –
O=C1NN(c2ccccc2)C(=O)/C1=C\c1coc2ccc(O)cc2c1=O | · | – | – | · | · | ·
OCCC1CN(Cc2cnc(-c3ccc(Cl)cc3)nc2)CCN1C1CCCC1 (stereo not drawn) | · | – | – | · | – | ·
CC(C)=NN/C(N)=N/C(=S)Nc1ccc(C)cc1 | – | – | – | – | – | –
[O-][N+]1=c2ccc(Nc3ccccc3)cc2=NC12CCCCC2 | 134.1 | – | – | – | – | –
O=c1c(Cl)c(Nc2cccc(Cl)c2)cnn1-c1nc2ccccc2s1 | 150 | – | – | – | – | –
O=C1CC(c2cccc(Cl)c2)CC(O)=C1C=NC1CCCC1 (stereo not drawn) | – | – | – | – | 32 | –
CN(C)/C=C/C(=O)c1cnc(-c2ccccc2Cl)s1 | 139 | – | – | – | – | 3.5
Cc1cccc(N=C2NN=C(c3ccc4c(c3)OCCO4)CS2)c1 | – | – | – | 140 | – | –
Cc1ccccc1OCCn1cnc2c(N)ncnc21 | 129.4 | – | – | – | – | –
COC(=O)c1ccccc1NC(=O)N1CCN(C/C=C/c2ccccc2)CC1 | – | 10.1 | – | – | – | –
Clc1ccc(-c2csc(NNC3=NCCCCC3)n2)cc1 | – | – | – | – | – | –
CCOC(=O)c1cnc(SCC(=O)c2ccc(Cl)cc2)nc1N | – | – | – | – | – | –
Cc1cc2nc(CSc3ccc(Cl)cc3)cc(=O)n2[nH]1 | – | – | – | – | – | –
Cc1ccc(C(=O)Nc2nc(C(C)(C)C)cs2)s1 | 146.1 | – | – | – | – | 4.98
C/C(=N\NC(=O)c1nc2ccccn2c1C)c1cccc([N+](=O)[O-])c1 | – | – | – | – | – | –
SMILES | STAT1 activator | Wee1 stabilizer | p97 ATPase inh | APP 5'UTR act | MDM2 E3 inh | NF-kB expr up
O=C1c2ccccc2CN1CCNC(=S)NC1CCCCC1 | – | – | – | – | – | –
O=C(Cc1nnc(NC(=O)Nc2ccccc2)s1)NCc1ccccc1 | – | – | – | – | – | –
O=C(O)/C=C/C(=O)Nc1ccc2c(c1)C(=O)c1ccccc1C2=O | · | 9.9 | – | · | – | ·
Cc1ccc(S(=O)(=O)N2CCCCC2)cc1NS(=O)(=O)c1cccc(C(=O)O)c1 | – | – | – | – | – | –
Fc1cc(F)cc(NC(=S)N2CCC(c3ccccc3)C2)c1 (stereo not drawn) | 141 | – | – | – | · | –
Cc1cc(N/N=C/c2cccc(Br)c2)nc2ccccc12 | – | – | – | – | – | 4.2
O=C(Cc1ccccc1)c1c[nH]c(C(=O)NC2CCCC2)c1 | – | – | – | – | – | –
COc1ccc(N=C2CC(C)(C)CC(=O)/C2=C(/O)c2ccccc2)cc1 | – | – | – | – | – | –
N#C/C(=C\c1coc2ccc(O)cc2c1=O)C(=O)Nc1nc2ccccc2s1 | · | – | 43.2 | · | · | ·
CC1CC(C)(C)NC(=S)N1CCC(=O)N1CCc2ccccc2C1 (stereo not drawn) | – | – | – | – | – | –
COc1cc(/C=C/[N+](=O)[O-])ccc1OCc1cccc(C(=O)O)c1 | – | – | – | – | – | 4.36
O=C(CSc1ncnc2ccccc12)N1CCCC1 | – | – | – | – | – | –
Fc1ccc(-c2nnn3c2nc(NCc2ccccc2)c2ccccc23)cc1 | · | – | – | · | – | ·
OC1CCC(NC(=S)Nc2ccc(SC(F)F)cc2)CC1 (stereo not drawn) | 129 | – | – | – | – | –
Cn1c(SCn2nnc3ccccc3c2=O)nc2ccccc2c1=O | – | – | – | – | – | –

From PubChem
